Here are results for 6 molecules from publication PMC5125728 (Cell reports, 2016).

Broadly, the Kd is the constant that tells how readily two partners part at equilibrium. Read a low Kd as higher affinity.

For test [1], the system named is E662K mutant of PHF20 PHD finger. In words: NMR and tryptophan fluorescence binding, E662K mutant of PHF20 PHD. On the set-up: species or system human. Conditions: E662K folded, soluble, stable protein; Figures 4C and 4E. In short, it runs like this:
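GST-tagged PHF20 PHD (aa 651–699), wild-type or point mutant made by site-directed mutagenesis, was expressed in E. coli Rosetta-2(DE3)pLysS in 15NH4Cl minimal medium with 150 μM ZnCl2, then GST-cleaved. 1H,15N HSQC spectra were collected at 298K (600/500 MHz) as 12-mer histone tail peptides were added stepwise. Shift changes were normalized as √(ΔδH²+(ΔδN/5)²); Kd came from a nonlinear least-squares fit.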

The next test relates to GST-PHF20 PHD. Briefly: Biotinylated histone peptide pull-down with GST-PHF20 PHD, western blot. The format is binding, human. The following applies: 1 μg biotinylated peptide, 1 μg GST-PHF20 PHD, 50 mM Tris-HCl pH 7.5, 250 mM NaCl, 0.1% NP-40, overnight, streptavidin beads. (In general: In western blotting, separated proteins are transferred to a membrane and probed.)
Test [2] has as its target T1, E662D mutant of PHF20-PHD (Homo sapiens, UniProt Q9BVI0, E662D).
T1 sequence (Q9BVI0 651-699 E662D): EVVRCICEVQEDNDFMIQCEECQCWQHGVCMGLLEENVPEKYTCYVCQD
In words: Tryptophan fluorescence binding of histone peptides to E662D mutant of PHF20 PHD. In short, it runs like this: (§1)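 The PHF20 PHD (aa 651–699, GST cleaved; mutants by site-directed mutagenesis) was in PBS pH 6.8 with 10 mM DTT at room temperature. Histone peptide was increased progressively. Excitation was at 280 nm and emission was scanned 310–405 nm (0.5-nm steps, 1-s integration, three scans averaged). Kd came from a nonlinear least-squares fit of intensity change, averaged over three separate experiments, with SD between runs.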

The target of the next test is T2, PHF20 PHD finger (WT) (Homo sapiens, UniProt Q9BVI0).
T2 sequence (Q9BVI0 651-699): T1 sequence (Q9BVI0 651-699 E662D) with D12E
Briefly: Tryptophan fluorescence binding of histone peptides to WT PHF20 PHD finger. Summed up: as §1

Test [3] concerns the target PHF20 PHD finger (aa 651-699), wild type (human) (UniProt Q9BVI0). In words: other fluorescence titration.
Test [4] deals with PHF20 PHD finger E662D (human) (UniProt Q9BVI0). In words: other fluorescence titration.
For test [5], the target named is T3, PHF20 PHD finger (residues 646-699) (human, UniProt Q9BVI0 646-699).
T3 sequence (looked up): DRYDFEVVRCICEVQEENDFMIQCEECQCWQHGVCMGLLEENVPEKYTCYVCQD
Briefly: NMR structure.

In the next test the target is T4, PHF20 PHD finger F665V (human, UniProt Q9BVI0 651-699, F665V).
T4 chain (looked up): T1 sequence (Q9BVI0 651-699 E662D) with D12E, F15V
In words: NMR titration.

Another test addresses T5, PHF20 PHD finger R654H (human, UniProt Q9BVI0 651-699, R654H).
T5 chain (looked up): T1 sequence (Q9BVI0 651-699 E662D) with R4H, D12E
Briefly: NMR titration.

For the next test, the target named is T6, PHF20 PHD finger P689L (human, UniProt Q9BVI0 651-699, P689L).
T6 chain (looked up): T1 sequence (Q9BVI0 651-699 E662D) with D12E, P39L
In words: NMR titration.

Test [6] has as its target T7, PHF20 PHD finger (aa 651-699), wild type (human, UniProt Q9BVI0 651-699).
T7 chain (looked up): T1 sequence (Q9BVI0 651-699 E662D) with D12E
Briefly: other fluorescence titration.

The target in a further test is T8, PHF20 PHD finger E662D (human, UniProt Q9BVI0 651-699, E662D).
T8 chain (looked up): T1 sequence (Q9BVI0 651-699 E662D)
In words: other fluorescence titration.

For a further test, the target named is T9, PHF20 Tudor2 (aa 58-148) (human, UniProt Q9BVI0 58-148).
T9 sequence (looked up): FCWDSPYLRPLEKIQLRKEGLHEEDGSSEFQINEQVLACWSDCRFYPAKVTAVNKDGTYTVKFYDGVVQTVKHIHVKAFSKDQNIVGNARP
In words: NMR titration.

Where a chain is given by its changes, count along the chain named. Where no end group is shown, it is not given here. Me2 = dimethyl (dimethyl-lysine)

`C[C@H](N)C(=O)N[C@@H](CCCNC(=N)N)C(=O)N[C@H](C(=O)N[C@@H](CCCCN(C)C)C(=O)N[C@@H](CCC(N)=O)C(=O)N[C@H](C(=O)N[C@@H](C)C(=O)N[C@@H](CCCNC(=N)N)C(=O)N[C@@H](CCCCN)C(=O)N[C@@H](CO)C(=O)N[C@H](C(N)=O)[C@@H](C)O)[C@@H](C)O)[C@@H](C)O` [H3K4me2]: the “interaction with E662K mutant” value in test [1] is reported as “completely abrogated interaction”. In addition, the “binding in peptide pull-down” value in the test with GST-PHF20 PHD is given as “binds”. The Kd (in test [2]; at PHF20 PHD finger (WT)) was 3.6 µM in each case.

For H3K4me0 peptide (12-mer), in test [3], the fold weaker than H3K4me2 is 20 fold.

In turn, H3K4me1 peptide (12-mer) yielded a fold weaker than H3K4me2 in [3] of 14 fold.

In [3], H3K4me3 peptide (12-mer) gave a fold weaker than H3K4me2 of 6 fold. For the same molecule, the Kd in test [4] came to 3.7 µM.

ARTK(Me2)QTARKST-NH2 [11-residue C-terminally amidated H3K4me2 peptide]: the binding result in test [5] is given as “binds”.

For ARTK(Me2)QTARKSTG (peptide, UniProt P68431 2-13, looked up) [H3K4me2 peptide (aa 1-12)], the “fold decrease of binding compared with WT” value with PHF20 PHD finger F665V was approximately 9 fold; in the test with PHF20 PHD finger R654H, approximately 8 fold; with PHF20 PHD finger P689L, approximately 17 fold. In addition, the Kd in test [6] was 3.6 µM; with PHF20 PHD finger E662D it was 3.6 µM; with PHF20 Tudor2 (aa 58-148), approximately 1000 µM.
